# Key:
# [1] = Selectivity index, ratio of IC50 for human SAE cells lacking FASN expression to IC50 for human A549 cells expressing FASN
# Procedure, shortened: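 The ratio IC50(SAEC)/IC50(NSCLC line) was calculated from 72 h MTS viability IC50 values.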
# [2] = biological target: Fatty acid synthase (Homo sapiens) (UniProt P49327); assay: Inhibition of FASN in human PC9 cells harboring FASN expression and EGFR delE746-A750 mutant assessed as disruption of AKT/FASN positive feedback loop by measuring ratio of phosphoAKT/AKT expression at 2 uM after 48 hrs in presence of exogenous lipid concentrate by Western immunoblot based densitometric assay relative to control; type: cell-based
# Procedure, shortened: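 PC-9 (2 µM) or H1703 (1 µM) cells were treated with compound, with or without lipid concentrate (1% v/v per figure legend), for 48 h. Cells were lysed in RIPA buffer and lysates run on SDS-PAGE western blots for FASN, AKT, phospho-AKT S473 and GAPDH. Bands were quantified by densitometry and normalised to untreated control.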
# Chain of Fatty acid synthase (Homo sapiens) (P49327 whole entry, looked up): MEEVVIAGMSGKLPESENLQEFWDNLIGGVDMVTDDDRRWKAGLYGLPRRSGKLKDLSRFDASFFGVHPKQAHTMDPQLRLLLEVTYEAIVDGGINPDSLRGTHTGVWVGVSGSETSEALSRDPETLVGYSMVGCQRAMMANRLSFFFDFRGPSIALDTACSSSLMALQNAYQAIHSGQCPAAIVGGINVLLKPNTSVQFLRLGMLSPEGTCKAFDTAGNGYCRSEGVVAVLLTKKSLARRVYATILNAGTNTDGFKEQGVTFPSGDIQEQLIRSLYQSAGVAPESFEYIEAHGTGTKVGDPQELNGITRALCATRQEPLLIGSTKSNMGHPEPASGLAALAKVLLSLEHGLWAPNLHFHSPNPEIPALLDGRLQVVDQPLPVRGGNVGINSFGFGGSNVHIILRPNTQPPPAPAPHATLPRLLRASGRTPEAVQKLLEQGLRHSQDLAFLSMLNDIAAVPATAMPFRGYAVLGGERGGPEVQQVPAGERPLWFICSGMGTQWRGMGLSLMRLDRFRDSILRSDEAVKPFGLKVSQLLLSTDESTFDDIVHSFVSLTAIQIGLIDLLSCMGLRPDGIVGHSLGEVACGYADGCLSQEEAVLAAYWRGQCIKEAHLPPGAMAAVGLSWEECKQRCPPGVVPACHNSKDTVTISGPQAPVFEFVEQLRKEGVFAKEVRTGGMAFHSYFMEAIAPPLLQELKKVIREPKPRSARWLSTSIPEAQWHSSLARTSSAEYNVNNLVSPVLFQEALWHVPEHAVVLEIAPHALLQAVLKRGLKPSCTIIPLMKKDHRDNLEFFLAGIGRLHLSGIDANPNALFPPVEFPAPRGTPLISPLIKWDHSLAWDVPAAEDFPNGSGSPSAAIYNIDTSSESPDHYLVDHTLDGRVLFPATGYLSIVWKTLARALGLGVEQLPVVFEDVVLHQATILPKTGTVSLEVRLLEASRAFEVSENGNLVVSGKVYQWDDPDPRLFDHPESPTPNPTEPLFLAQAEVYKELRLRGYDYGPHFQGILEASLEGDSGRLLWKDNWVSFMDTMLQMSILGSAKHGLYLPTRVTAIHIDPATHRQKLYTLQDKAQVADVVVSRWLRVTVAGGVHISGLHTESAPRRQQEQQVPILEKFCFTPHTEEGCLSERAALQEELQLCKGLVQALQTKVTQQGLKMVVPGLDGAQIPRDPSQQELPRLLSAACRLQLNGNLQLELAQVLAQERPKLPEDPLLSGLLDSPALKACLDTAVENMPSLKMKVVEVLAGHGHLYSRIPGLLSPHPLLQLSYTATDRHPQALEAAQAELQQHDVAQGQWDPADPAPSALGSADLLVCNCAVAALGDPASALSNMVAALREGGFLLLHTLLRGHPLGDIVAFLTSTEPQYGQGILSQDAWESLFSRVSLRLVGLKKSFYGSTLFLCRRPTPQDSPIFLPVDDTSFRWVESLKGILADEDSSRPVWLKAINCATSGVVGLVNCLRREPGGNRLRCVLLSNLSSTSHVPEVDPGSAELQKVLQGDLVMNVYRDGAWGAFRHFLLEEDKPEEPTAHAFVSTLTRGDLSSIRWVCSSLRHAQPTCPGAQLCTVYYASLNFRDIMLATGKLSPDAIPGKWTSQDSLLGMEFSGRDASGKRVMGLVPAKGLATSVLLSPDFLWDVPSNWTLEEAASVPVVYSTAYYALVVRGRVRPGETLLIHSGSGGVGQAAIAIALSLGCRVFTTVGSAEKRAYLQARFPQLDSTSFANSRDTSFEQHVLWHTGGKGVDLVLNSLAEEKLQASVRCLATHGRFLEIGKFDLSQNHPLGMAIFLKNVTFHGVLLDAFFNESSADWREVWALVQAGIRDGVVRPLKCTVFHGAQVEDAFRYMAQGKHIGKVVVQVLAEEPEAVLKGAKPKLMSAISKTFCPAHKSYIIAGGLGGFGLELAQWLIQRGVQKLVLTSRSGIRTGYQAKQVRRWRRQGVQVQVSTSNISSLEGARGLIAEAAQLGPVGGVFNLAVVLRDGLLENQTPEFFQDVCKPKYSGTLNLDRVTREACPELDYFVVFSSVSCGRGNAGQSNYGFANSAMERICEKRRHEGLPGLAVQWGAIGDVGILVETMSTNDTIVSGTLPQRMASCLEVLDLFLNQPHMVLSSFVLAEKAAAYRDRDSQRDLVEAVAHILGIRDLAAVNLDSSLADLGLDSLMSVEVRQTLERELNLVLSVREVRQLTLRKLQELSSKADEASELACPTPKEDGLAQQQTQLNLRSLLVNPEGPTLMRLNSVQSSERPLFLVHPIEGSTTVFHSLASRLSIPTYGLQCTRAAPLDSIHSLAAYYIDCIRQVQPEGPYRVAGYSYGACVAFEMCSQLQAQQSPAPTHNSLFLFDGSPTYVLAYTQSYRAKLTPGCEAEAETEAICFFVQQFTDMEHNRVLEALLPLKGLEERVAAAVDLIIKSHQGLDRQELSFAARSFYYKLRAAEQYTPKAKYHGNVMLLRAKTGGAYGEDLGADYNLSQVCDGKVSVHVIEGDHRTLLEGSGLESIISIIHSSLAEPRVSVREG
Ratio [2],Structure (SMILES),Ratio IC50 [1]
0.57,O=C(Oc1ccc(/C=C/c2ccc(OC(=O)c3cc(O)c(O)c(O)c3)cc2)cc1)c1cc(O)c(O)c(O)c1,2.4
0.87,O=C(Oc1ccc(/C=C/c2cccc(OC(=O)c3cc(O)c(O)c(O)c3)c2)cc1)c1cc(O)c(O)c(O)c1,3
